# BaF3 parental: parental Ba/F3 cell viability inhibition, counter-screen for JAK2V617F inhibitor project, murine pro-B, CellTiter-Glo luminescence; CellTiter-Glo ATP luminescence; inhibition, % at 5.6 µM; hit rate 1.1% among 220,000;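 active = inhibition above a per-campaign cutoff, the mean inhibition of all tested compounds plus 3 SD, cut at about 27% in these data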;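 note: 0% = DMSO wells and 100% = JAK Inhibitor I control wells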
# L major viab: Leishmania major promastigote growth inhibition, primary screen. hit rate 9% among 200,000. Leishmania major promastigotes, resazurin fluorescence viability. inhibition, % at 10 µM. AID 1063, 2008; in the data active = inhibition above about 50%;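 note: promastigotes grown with compound for 44 hours at 28 °C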
# Ba/F3 V617F tox: reduced viability of JAK2V617F-dependent Ba/F3 cells, primary screen, JAK2V617F inhibitor project, cell-based, Ba/F3 EpoR-JAK2V617F, luminescence; hit rate 1.1% among 220,000; inhibition, % at 5.6 µM; ATP luminescence;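 active = inhibition above the campaign mean plus 3 SD over all tested compounds, cut at about 24% in these data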;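 note: cytokine-independent growth of Ba/F3 cells driven by EpoR plus mutant JAK2; 0% = DMSO-treated cells and 100% = JAK inhibitor I control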
# MT stabilizer: microtubule stabilizers in HeLa cells, primary screen, imaging, high-content imaging | HeLa tubulin immunostaining HCS, 24 h; share of cells brighter than vehicle mean+2SD | % tubulin-high responders, % at 10 µM | hit rate 0.83% among 200,000 | AID 2205, 2009;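 active = plate Z-score above 3 for both tubulin-high and condensed-nucleus cell shares, with cell loss under 80%, at 10 µM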;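 note: anti alpha tubulin signal scored within the nucleus-defined area of each cell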
# b-catenin transl: modulators of beta-catenin nuclear translocation, primary screen, imaging, HeLa cells, immunofluorescence, high-content; nuclear translocation activity, % at 5 µM; hit rate 0.3% among 190,000;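 active = nuclear translocation activity above 50% at 5 µM, with a well cell count of 50 or more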;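 note: per-cell ratio of nuclear to cytoplasmic median beta-catenin stain intensity; plate controls were DMSO negative control for no effect and GSK-3 inhibitor IX positive control for full effect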
#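 Test system: human HeLa cells, endogenous beta-catenin. Times: 24 h compound exposure, 37°C. Measured by: beta-catenin immunofluorescence imaging with DAPI.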
# APP 5UTR inh: inhibitors of APP translation via 5'UTR reporter, primary screen, APP 5'UTR luciferase, SH-SY5Y cells; hit rate 0.82% among 190,000; inhibition, % at 2 µM; AID 1285, 2008; SH-SY5Y APP 5'UTR-luciferase reporter, luminescence;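 active = inhibition above a set limit, derived from the sample mean plus 3 SD, cut at about 45% in these data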
# * hit, by the source's call; · = no result shown. An excerpt weighted towards active compounds, which were near 9.6% of everything screened.
SMILES,BaF3 parental,L major viab,Ba/F3 V617F tox,MT stabilizer,b-catenin transl,APP 5UTR inh
O=C(C1CCCN(Cc2ccncc2)C1)N1CCc2ccccc2C1 (centres undefined),-2,91*,-2,2,7,12
COc1cc(C(=O)NCCCNc2ccc([N+](=O)[O-])cc2)cc(OC)c1OC,5,77*,0,1,-4,2
COc1ccc(NC(=O)CSc2ncn(-c3ccccc3)n2)cc1Cl,2,2,2,2,1,9
CCNC(=S)N/N=C/c1cccc(/C=N/NC(=S)NCC)c1,4,-4,3,3,0,-14
Fc1ccc(C2CCCN2Cc2nc(CC3CC3)no2)cc1 (centres undefined),4,57*,-3,3,1,-1
COc1ccc(-n2c(COc3ccc4ccccc4c3)nnc2SCC(=O)NCc2ccco2)cc1,9,21,5,1,-4,·
COc1ccc(C2(O)CC3CCC(C2)N3c2cc(C)nc(-c3ccccc3)n2)cc1 (centres undefined),9,63*,2,9,3,-12
CCN1CCN(C(=O)CSCc2nc(-c3ccc(OC)c(OC)c3)oc2C)CC1,6,-1,-1,2,·,9
Nc1nnc(-c2cc3c(ccc4ccccc43)oc2=O)s1,5,81*,4,8,-2,3
COc1ccc2[nH]c(C(=O)NCc3ccc4c(c3)OCO4)cc2c1,2,·,-1,·,0,·
CCN(CCCNC(=O)COc1cc(=O)n(CC)c2ccccc12)c1ccccc1,8,53*,-1,2,-4,1
Cc1ccc(-c2csc3ncn(-n4c(C)ccc4C)c(=O)c23)o1,6,-1,4,3,1,-6
CC(=O)OCCCCCCCCCCC[N+]1(C)CCCCC1,51*,-4,25*,2,0,-19
CCOC(=O)N1CCN(C(=O)c2cn(CC)c3cc(N4CCN(C)CC4)c(F)cc3c2=O)CC1,79*,-7,-2,5,-1,-5
Cc1ccc(-n2c(SCC(=O)Nc3cccc(S(N)(=O)=O)c3)nc3ccccc32)cc1,5,78*,3,1,1,-4
COc1ccc2nc(NC(=O)CN(c3ccc(C)cc3)S(=O)(=O)c3c(C)nn(C)c3C)sc2c1,11,80*,-2,7,0,-4
C/C(=N\N=C1\NC(=O)C(CC(=O)Nc2ccc(C)c(Cl)c2)S1)C(C)C (centres undefined),1,12,-3,5,-2,9
CCc1ccccc1Cn1c(=O)oc2cccnc21,1,·,1,·,1,·
Cc1cc2ncn(/N=C/c3ccc([N+](=O)[O-])o3)c2cc1C,3,99*,2,4,·,13
Cc1[nH]c2ccccc2c1/C=N/Nc1nc(Nc2ccc(F)cc2)nc(N2CCOCC2)n1,10,99*,0,6,-6,13
Cc1nc2n[nH]c(N)c2c2c1CCCC2,3,·,1,·,4,·
CCN1C=C(Cc2cccs2)C2=C(C1)C(c1cccs1)C(C#N)=C(N)O2 (centres undefined),5,55*,0,7,-2,-4
COc1ccc(C(C)=O)cc1CSc1nc2ccccc2c(=O)n1-c1cccc(C)c1,7,18,-1,3,0,9
COc1ccc(C(=O)Nc2ccc(S(=O)(=O)N3CCCCC3C)cc2)c(OC)c1OC (centres undefined),6,61*,4,4,0,-8
CCOC(=O)N1CCN=C1SCc1ccc(C(F)(F)F)cc1,0,4,-3,3,4,2
Cc1ccc(SCC(=O)Nc2cccc(C(=O)NC(C)(C)C)c2)cc1,4,95*,-1,1,·,-2
COc1ccc(OC)c(NC(=O)Cc2coc3ccc(C)cc23)c1,5,15,2,3,1,6
O=C(CC(c1ccccc1)c1ccccc1O)NCc1ccccc1Cl (centres undefined),5,51*,-1,2,-1,0

# Screening results: PubChem, several laboratories
